KCNK9 inh-1: blocks the human KCNK9 two-pore domain potassium channel; AID 488922; actives 1.2% (n = 310,000); HEK293 KCNK9, FluxOR thallium flux fluorescence; hits give low values; B-score at 10 µM; Q9NPC2;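 active means ratio B-score over 3 SD below the library mean, with starting fluorescence within 5 SD of its mean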;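 further: negative B-score means less thallium flux so channel inhibition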
KCNQ1 inh: human KCNQ1 channel inhibition | P51787 | CHO-K1 KCNQ1, FluxOR thallium flux fluorescence; hits give high values | B-score at 10 µM | actives 1.3% (n = 310,000) | AID 2642;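 active means compounds whose thallium flux B-score, printed positive for inhibition, exceeds three library SD while starting fluorescence stays within three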;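 further: channel opened by potassium depolarization with thallium stimulus after 20 min compound exposure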
hERG rescue: shields human hERG channel from block by proarrhythmic agents; CHO-hERG, FluxOR thallium flux, dofetilide IC70 present; activation (rescue from dofetilide block), less the hit threshold, % at 10 µM; actives 0.51% (n = 310,000);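 active means activation above the mean of controls blocked by dofetilide plus 5 SD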;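 further: thallium influx through hERG after potassium depolarization seen as dye fluorescence rise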
Kir21 inh: inhibitors of mouse Kir2.1 inward-rectifier potassium channel; B-score at 10 µM; actives 0.85% (n = 310,000); P35561; AID 1672; HEK293-Kir2.1, FluxOR thallium flux fluorescence; hits give low values;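 active means fluorescence ratio B-score at or below minus 3 SD of library scores, with starting-brightness B-score within 2 SD, cut at about -4.2 in these data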;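 further: channel flux triggered by added potassium and thallium sulfate stimulus; B-score of peak minus minimum fluorescence over baseline after thallium stimulus; more negative B-score means stronger Kir2.1 block with less thallium influx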
Target sequence (P35561 whole entry, looked up): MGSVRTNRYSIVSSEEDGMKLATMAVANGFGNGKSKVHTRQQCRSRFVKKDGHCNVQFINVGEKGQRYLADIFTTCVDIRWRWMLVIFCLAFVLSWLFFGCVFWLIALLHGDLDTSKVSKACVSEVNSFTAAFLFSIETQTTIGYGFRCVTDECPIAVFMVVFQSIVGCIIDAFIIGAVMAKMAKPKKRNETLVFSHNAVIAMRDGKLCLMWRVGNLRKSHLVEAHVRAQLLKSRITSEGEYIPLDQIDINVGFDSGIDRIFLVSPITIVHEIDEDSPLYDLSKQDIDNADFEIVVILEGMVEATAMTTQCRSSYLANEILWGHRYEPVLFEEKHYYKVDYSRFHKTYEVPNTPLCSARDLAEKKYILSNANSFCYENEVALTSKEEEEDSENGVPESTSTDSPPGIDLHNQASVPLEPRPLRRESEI
KCNK3 inh: human KCNK3 channel inhibition, primary screen; B-score at 10 µM; actives 0.84% (n = 340,000); AID 602410; CHO-KCNK3 thallium flux, FluxOR fluorescence; hits give low values; O14649;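 active means B-score under library mean minus 4 SD, starting fluorescence ratio at most library mean plus 5 SD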;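 further: more negative B-score means stronger inhibition of thallium flux through KCNK3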
KCNQ1 pot: potentiates or activates the human KCNQ1 potassium channel. P51787. AID 2648. B-score at 10 µM. actives 0.35% (n = 310,000). CHO-K1 KCNQ1, thallium flux FluxOR fluorescence; hits give high values;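 active means fluorescence ratio B-score, a plate-corrected score, at least three library SD, with initial intensity B-score within 5 SD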
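System: CHO-K1 cells stably expressing KCNQ1 / Medium: assay buffer for compound exposure, DMSO matched across wells / Reagent: thallium- and potassium-containing depolarizing buffer / Compound: one concentration, matched DMSO / Incubation: 20 min compound pretreatment at room temperature / Measured by: kinetic FluxOR fluorescence, 10 s baseline plus 110 s post-stimulus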
hERG inh: blocks human hERG, in counter-screen for Kir2.1 inhibitors; actives 20% (n = 320); hERG-expressing cells, thallium flux; AID 2236; inhibition, % at 10 µM; shares compounds with Kir21 inh;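 further: host cells are CHO cells stably expressing hERG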
KCNK9 inh-2: selectivity of Kir2.1 inhibitors: effect on human KCNK9; shares compounds with Kir21 inh; KCNK9-expressing cells, ion flux inhibition; inhibition, % at 10 µM; actives 5% (n = 320); AID 2329
Kir21 ephys inh: inhibitors of mouse Kir2.1 potassium channel; shares compounds with Kir21 inh; Kir2.1 cells, automated patch-clamp current inhibition; inhibition, % at 25 µM; actives 71% (n = 320)
* marks the source's active call; other numbers are inactive results; i = inactive; · = no result given. Compounds with a hit are over-represented: about 3.7% of the library has one in this group of screens. Unless noted, how the calls were made is not given here.

SMILES	KCNK9 inh-1	KCNQ1 inh	hERG rescue	Kir21 inh	KCNK3 inh	KCNQ1 pot	hERG inh	KCNK9 inh-2	Kir21 ephys inh
Cc1cc(Cl)ccc1OC(C)C(=O)NC(C)C1CCCO1 (stereo not drawn)	i	i	-10	-8.5*	i	i	i	i	9.2%*
CC(=O)OC1=C(C#N)Cn2ccc3cccc1c32	i	i	-5	-6.7*	·	i	i	i	i
O=C1CN(S(=O)(=O)c2cccc(Cl)c2Cl)c2ccccc2N1	i	i	-7	-5.7*	i	i	i	i	i
CC(NS(=O)(=O)c1ccc(Br)cc1)c1ccccc1 (stereo not drawn)	i	i	-8	-6*	i	i	i	i	54%*
Cc1ccc(C2(c3ccccc3)NC(=O)N(CC(=O)NCc3ccco3)C2=O)cc1C (stereo not drawn)	·	·	·	·	i	·	·	·	·
CC(CCc1ccccc1)NC(=O)CC(C)c1ccccc1 (stereo not drawn)	i	i	-5	-8*	i	i	i	i	38%*
CCCCOC(=O)C(NC(=O)c1ccccc1)=C(C)C	i	i	-15	-0.01	i	i	·	·	·
O=C(O)COc1ccccc1/C=N/NC(=O)CSc1nc2ccccc2n1Cc1ccccc1Cl	i	i	-2	2.8	i	i	i	i	i
Cc1c(C(=O)O)cccc1-c1ccc(/C=N/n2cnnc2)o1	i	i	-8	-0.02	i	i	·	·	·
COC(=O)C1=NN(C(=O)c2ccccc2)C(O)(c2ccc([N+](=O)[O-])cc2)C1 (stereo not drawn)	i	i	-7	1.3	i	i	·	·	·
N#CC(c1ccc(O)cc1)c1ncc(C(F)(F)F)cc1Cl (stereo not drawn)	i	i	-6	-7.3*	i	i	i	i	54%*
COc1ccccc1/C=C/C(=O)OCC(=O)N1c2ccccc2CC1C (stereo not drawn)	·	·	·	·	i	·	·	·	·
CN(C)CC#CCOC(c1ccccc1)c1ccccc1	i	i	0	-6.3*	i	i	i	i	45%*
CCCOc1ccc(C(=O)CCNC(Cc2c[nH]c3ccccc23)C(=O)O)cc1 (stereo not drawn)	i	i	-4	-0.36	i	i	·	·	·
Cc1ccc(CNCC(O)(c2ccccc2)c2ccccc2)cc1	i	i	-10	-9.2*	i	i	i	i	i
Cc1nc(N2CCN(Cc3ccccc3)CC2)nc2c1C(=O)CC(C)C2 (stereo not drawn)	i	i	-15	-7.1*	i	i	i	i	8.9%*
O=C(O)Cn1nnc(-c2ccc(OCc3ccccc3Cl)cc2)n1	i	i	-3	0.26	i	i	·	·	·
CCOC(=O)C1=C(C)N=C2SC(C(=O)OC)=CC(=O)N2C1c1cccc(OC)c1 (stereo not drawn)	i	i	-5	-0.51	i	i	·	·	·
C#CCNC(=O)C1=C[C@@H](c2ccc(C#C)cc2)C[C@@H](OCc2ccc(CO)cc2)O1	i	i	-11	-6.3*	i	i	i	i	6.4%*
CC1CN(C(=O)CCC(=O)NCCCN2CCN(Cc3ccccc3)CC2)c2cc(Cl)ccc2O1 (stereo not drawn)	i	i	-10	-6.3*	i	i	64%*	i	9.3%*
COC(=O)c1ccc2c(c1)N(Cc1nc(-c3ccc(Cl)cc3)oc1C)C(=O)C1CCCN21 (stereo not drawn)	i	i	-8	0.03	i	i	·	·	·
Cc1cc(NC(=O)CSc2nc(CC(C)(C)C)nc3c2c(=O)n(C)c(=O)n3C)no1	i	i	-9	3.6	i	i	i	i	i
Oc1ccc(Nc2nc(N3CCCC3)c3ccccc3n2)cc1	i	i	-13	-7.5*	i	i	64%*	i	i

Compound activity (PubChem BioAssay)
